Active and inactive are the calls of the source. The rule behind the calls is not given here.
tested on: RAW264.7; assay: Cytotoxicity against mouse RAW264.7 cells assessed as reduction in cell viability at 100 uM after 24 hrs by CCK8 assay; type: cell-based; conditions: raw264.7, 24 h
Method in brief: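 Cells were exposed to compound across 0–100 range for 24 h. Viability was then measured by CCK8 assay on the well supernatant, following kit instructions. Comparison was made with cells given 0 μM compound.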

| SMILES | Activity |
| --- | --- |
| C=C1CC[C@H]2[C@@H](/C=C(\C)C(=O)[C@@]3(OC(C)=O)C[C@H](C)[C@H](OC(=O)/C=C/c4ccccc4)[C@@H]3[C@H]1O)C2(C)C | Toxic |

tested on: RAW264.7; assay: Anti-inflammatory activity in mouse RAW264.7 cells assessed as inhibition of LPS-induced IL1beta production preincubated for 3 hrs followed by LPS-stimulation and measured after 24 hrs by ELISA; type: functional, cell-based; conditions: not given
Method in brief: (§1)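 Cells were pretreated with compound at 2.5, 5 or 10 μM for 3 h, then stimulated with 1 μg/mL LPS for 24 h. IL-1β and IL-6 were quantified in collected supernatants by commercial ELISA kits. Significance was assessed against unstimulated, untreated control.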

| SMILES | inhibition |
| --- | --- |
| C=C1CC[C@H]2[C@@H](/C=C(\C)C(=O)[C@@]3(OC(C)=O)C[C@H](C)[C@H](OC(=O)/C=C/c4ccccc4)[C@@H]3[C@H]1O)C2(C)C | Dose-dependent effect |

target: T1, NF-kappa-B inhibitor alpha (Mus musculus) (UniProt Q9Z1E3); assay: Inhibition of IkappaBalpha phosphorylation in LPS-stimulated mouse RAW264.7 cells assessed as reduction in NF-kappaB p65 nuclear translocation at 5 to 10 uM pretreated for 2 hrs followed by LPS-stimulation measured after 12 hrs by DAPI staining based immunofluorescence assay; type: cell-based; conditions: not given
T1 sequence (whole entry): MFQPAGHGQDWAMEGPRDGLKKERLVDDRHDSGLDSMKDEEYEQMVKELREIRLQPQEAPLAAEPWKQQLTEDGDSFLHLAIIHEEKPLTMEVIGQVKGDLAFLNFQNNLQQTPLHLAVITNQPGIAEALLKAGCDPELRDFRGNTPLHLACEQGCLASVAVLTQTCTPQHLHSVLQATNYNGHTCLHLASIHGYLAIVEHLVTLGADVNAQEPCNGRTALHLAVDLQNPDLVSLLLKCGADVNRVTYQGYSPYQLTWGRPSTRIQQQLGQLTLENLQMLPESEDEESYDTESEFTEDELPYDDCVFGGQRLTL
Method in brief: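 Cells at 70% confluence were pretreated with DMSO, given 5 or 10 μM compound for 2 h, then activated with 1 μg/mL LPS for 12 h. Cells were fixed in 4% paraformaldehyde, permeabilized with 0.25% Triton X-100 and blocked with 5% BSA. Staining used P65 antibody (1:1000, 4 °C overnight), AlexaFluor488 secondary (1:500, 1 h) and DAPI for nuclei.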

| SMILES | inhibition |
| --- | --- |
| C=C1CC[C@H]2[C@@H](/C=C(\C)C(=O)[C@@]3(OC(C)=O)C[C@H](C)[C@H](OC(=O)/C=C/c4ccccc4)[C@@H]3[C@H]1O)C2(C)C | Active |

tested on: RAW264.7; assay: Anti-inflammatory activity in mouse RAW264.7 cells assessed as inhibition of LPS-induced IL-6 production preincubated for 3 hrs followed by LPS-stimulation and measured after 24 hrs by ELISA; type: functional, cell-based; conditions: not given; method in brief: as §1

| SMILES | inhibition |
| --- | --- |
| C=C1CC[C@H]2[C@@H](/C=C(\C)C(=O)[C@@]3(OC(C)=O)C[C@H](C)[C@H](OC(=O)/C=C/c4ccccc4)[C@@H]3[C@H]1O)C2(C)C | Dose-dependent effect |

tested on: RAW264.7; assay: Anti-inflammatory activity in mouse RAW264.7 cells assessed as inhibition of LPS-induced nitric oxide production preincubated for 3 hrs followed by LPS-stimulation and measured after 24 hrs by Griess assay; type: functional, cell-based; conditions: not given
Method in brief: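 Mouse macrophage RAW264.7 cells (ATCC) grown in DMEM with 10% FBS and penicillin/streptomycin at 37 °C, 5% CO2. Seeded at 5000 cells/well and cultured overnight. Medium replaced with compound-containing medium (0−100 μM) for 3 h, then 1 μg/mL LPS added for 24 h. Supernatant mixed 1:1 with Griess reagent for 10 min at room temperature, absorbance read at 540 nm. Nitrite quantified from a standard curve; IC50 taken from inhibition rates across a concentration gradient.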

| SMILES | IC50 |
| --- | --- |
| C=C1[C@@H](OC(=O)c2cccnc2)C[C@H]2[C@@H](/C=C(\C)C(=O)[C@@]3(OC(C)=O)C[C@H](C)[C@H](OC(=O)c4ccccc4)[C@@H]3[C@H]1OC(C)=O)C2(C)C | 2.6 µM |
| C=C1[C@@H](OC(=O)c2ccccc2)C[C@H]2[C@@H](/C=C(\C)C(=O)[C@@]3(OC(C)=O)C[C@H](C)[C@H](OC(=O)c4ccccc4)[C@@H]3[C@H]1OC(C)=O)C2(C)C | > 100 µM |
| C=C1[C@H](O)C[C@H]2[C@@H](/C=C(\C)C(=O)[C@@]3(OC(C)=O)C[C@H](C)[C@H](OC(=O)c4ccccc4)[C@@H]3[C@H]1OC(C)=O)C2(C)C | 5 µM |
| CC(=O)O[C@]12C[C@H](C)[C@H](OC(=O)Cc3ccccc3)[C@@H]1/C=C(/CO)CC[C@H]1[C@@H](/C=C(\C)C2=O)C1(C)C | > 100 µM |
| CC(=O)O[C@]12C[C@H](C)[C@H](O)[C@@H]1[C@H]1O[C@]1(C)CC[C@H]1[C@H](/C=C(\C)C2=O)C1(C)C | > 100 µM |
| C=C1CC[C@H]2[C@@H](/C=C(\C)C(=O)[C@@]3(OC(C)=O)C[C@H](C)[C@H](OC(=O)/C=C/c4ccccc4)[C@@H]3[C@H]1O)C2(C)C | 3 µM |
| CC(=O)O[C@]12C[C@H](C)[C@H](OC(=O)/C=C/c3ccccc3)[C@@H]1/C=C(/CO)CC[C@H]1[C@@H](/C=C(\C)C2=O)C1(C)C | 26 µM |
| C[C@@H]1C[C@H]2[C@@H]3CCC4=CC(=O)C=C[C@]4(C)[C@@]3(F)[C@@H](O)C[C@]2(C)[C@@]1(O)C(=O)CO [DEXAMETHASONE] | 7.9 µM |
| C=C1CC[C@H]2[C@@H](/C=C(\C)C(=O)[C@@]3(OC(C)=O)C[C@H](C)[C@H](OC(=O)c4cccnc4)[C@@H]3[C@H]1OC(C)=O)C2(C)C | 100 µM |
| C=C1[C@H](OC(C)=O)C[C@H]2[C@@H](/C=C(\C)C(=O)[C@@]3(OC(C)=O)C[C@H](C)[C@H](OC(=O)c4ccccc4)[C@@H]3[C@H]1O)C2(C)C | 4 µM |
| CC(=O)O[C@@H]1[C@H]2[C@@H](OC(=O)Cc3ccccc3)[C@@H](C)C[C@]2(OC(C)=O)C(=O)/C(C)=C/[C@@H]2[C@H](CC[C@]13CO3)C2(C)C | 9.9 µM |
| CC(=O)OC/C1=C\C[C@H]2[C@@H](/C=C(\C)C(=O)[C@@]3(O)C[C@H](C)[C@H](OC(=O)c4ccccc4)[C@@H]3[C@H]1OC(C)=O)C2(C)C | > 100 µM |
| C=C1[C@@H](OC(=O)c2ccccc2)C[C@H]2[C@@H](/C=C(\C)C(=O)[C@@]3(O)C[C@H](C)[C@H](OC(=O)c4ccccc4)[C@@H]3[C@H]1OC(C)=O)C2(C)C | 15.2 µM |
| C=C1CC[C@H]2[C@@H](/C=C(\C)C(=O)[C@@]3(OC(C)=O)C[C@H](C)[C@H](OC(=O)c4ccccc4)[C@@H]3[C@H]1OC(C)=O)C2(C)C | 8.3 µM |
| CC(=O)OC/C1=C/[C@@H]2[C@@H](O)[C@@H](C)C[C@]2(OC(C)=O)C(=O)/C(C)=C/[C@@H]2[C@H](CC1)C2(C)C | > 50 µM |
| CC(=O)OC/C1=C/[C@H]2[C@@H](OC(=O)[C@H](O)c3ccccc3)[C@@H](C)C[C@]2(OC(C)=O)C(=O)/C(C)=C/[C@@H]2[C@H](CC1)C2(C)C | > 50 µM |
| CCCCCC(=O)O[C@H]1[C@@H](C)C[C@]2(OC(C)=O)C(=O)/C(C)=C/[C@@H]3[C@H](CC/C(CO)=C\[C@@H]12)C3(C)C | 9.3 µM |

tested on: RAW264.7; assay: Cytotoxicity against mouse RAW264.7 cells assessed as reduction in cell viability after 24 hrs by CCK8 assay; type: cell-based; conditions: RAW264.7, 24 h
Method in brief: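 RAW264.7 macrophages cultured in DMEM with 10% FBS and penicillin/streptomycin at 37 °C, 5% CO2. Cells exposed to compound for 24 h. Viability measured by CCK8 kit following the manufacturer's instructions.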

| SMILES | IC50 |
| --- | --- |
| C=C1[C@@H](OC(=O)c2cccnc2)C[C@H]2[C@@H](/C=C(\C)C(=O)[C@@]3(OC(C)=O)C[C@H](C)[C@H](OC(=O)c4ccccc4)[C@@H]3[C@H]1OC(C)=O)C2(C)C | > 50 µM |
| C=C1[C@@H](OC(=O)c2ccccc2)C[C@H]2[C@@H](/C=C(\C)C(=O)[C@@]3(OC(C)=O)C[C@H](C)[C@H](OC(=O)c4ccccc4)[C@@H]3[C@H]1OC(C)=O)C2(C)C | > 50 µM |
| C=C1[C@H](O)C[C@H]2[C@@H](/C=C(\C)C(=O)[C@@]3(OC(C)=O)C[C@H](C)[C@H](OC(=O)c4ccccc4)[C@@H]3[C@H]1OC(C)=O)C2(C)C | > 50 µM |
| CC(=O)O[C@]12C[C@H](C)[C@H](OC(=O)Cc3ccccc3)[C@@H]1/C=C(/CO)CC[C@H]1[C@@H](/C=C(\C)C2=O)C1(C)C | > 50 µM |
| CC(=O)O[C@]12C[C@H](C)[C@H](O)[C@@H]1[C@H]1O[C@]1(C)CC[C@H]1[C@H](/C=C(\C)C2=O)C1(C)C | > 50 µM |
| C=C1CC[C@H]2[C@@H](/C=C(\C)C(=O)[C@@]3(OC(C)=O)C[C@H](C)[C@H](OC(=O)/C=C/c4ccccc4)[C@@H]3[C@H]1O)C2(C)C | > 50 µM |
| CC(=O)O[C@]12C[C@H](C)[C@H](OC(=O)/C=C/c3ccccc3)[C@@H]1/C=C(/CO)CC[C@H]1[C@@H](/C=C(\C)C2=O)C1(C)C | > 50 µM |
| C=C1CC[C@H]2[C@@H](/C=C(\C)C(=O)[C@@]3(OC(C)=O)C[C@H](C)[C@H](OC(=O)c4cccnc4)[C@@H]3[C@H]1OC(C)=O)C2(C)C | > 50 µM |
| C=C1[C@H](OC(C)=O)C[C@H]2[C@@H](/C=C(\C)C(=O)[C@@]3(OC(C)=O)C[C@H](C)[C@H](OC(=O)c4ccccc4)[C@@H]3[C@H]1O)C2(C)C | > 50 µM |
| CC(=O)O[C@@H]1[C@H]2[C@@H](OC(=O)Cc3ccccc3)[C@@H](C)C[C@]2(OC(C)=O)C(=O)/C(C)=C/[C@@H]2[C@H](CC[C@]13CO3)C2(C)C | > 50 µM |
| CC(=O)OC/C1=C\C[C@H]2[C@@H](/C=C(\C)C(=O)[C@@]3(O)C[C@H](C)[C@H](OC(=O)c4ccccc4)[C@@H]3[C@H]1OC(C)=O)C2(C)C | > 50 µM |
| C=C1[C@@H](OC(=O)c2ccccc2)C[C@H]2[C@@H](/C=C(\C)C(=O)[C@@]3(O)C[C@H](C)[C@H](OC(=O)c4ccccc4)[C@@H]3[C@H]1OC(C)=O)C2(C)C | > 50 µM |
| C=C1CC[C@H]2[C@@H](/C=C(\C)C(=O)[C@@]3(OC(C)=O)C[C@H](C)[C@H](OC(=O)c4ccccc4)[C@@H]3[C@H]1OC(C)=O)C2(C)C | > 50 µM |
| CC(=O)OC/C1=C/[C@@H]2[C@@H](O)[C@@H](C)C[C@]2(OC(C)=O)C(=O)/C(C)=C/[C@@H]2[C@H](CC1)C2(C)C | > 50 µM |
| CC(=O)OC/C1=C/[C@H]2[C@@H](OC(=O)[C@H](O)c3ccccc3)[C@@H](C)C[C@]2(OC(C)=O)C(=O)/C(C)=C/[C@@H]2[C@H](CC1)C2(C)C | > 50 µM |
| CCCCCC(=O)O[C@H]1[C@@H](C)C[C@]2(OC(C)=O)C(=O)/C(C)=C/[C@@H]3[C@H](CC/C(CO)=C\[C@@H]12)C3(C)C | > 50 µM |

target: T1, NF-kappa-B inhibitor alpha (Mus musculus); assay: Inhibition of LPS-induced IkappaBalpha phosphorylation in mouse RAW264.7 cells at 10 uM preincubated for 3 hrs followed by LPS-stimulation and measured by Western blot analysis; type: cell-based; conditions: not given
Method in brief: (§2)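 Cells were pretreated with compound for 3 h before LPS addition. Equal protein by BCA went onto 10% SDS-PAGE and nitrocellulose, probed for iNOS, NF-κB, IκBα and p-IκBα with chemiluminescence detection.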

| SMILES | inhibition |
| --- | --- |
| C=C1CC[C@H]2[C@@H](/C=C(\C)C(=O)[C@@]3(OC(C)=O)C[C@H](C)[C@H](OC(=O)/C=C/c4ccccc4)[C@@H]3[C@H]1O)C2(C)C | Active |

target: T1, NF-kappa-B inhibitor alpha (Mus musculus); assay: Inhibition of IkappaBalpha phosphorylation in LPS-induced mouse RAW264.7 cells assessed as reduction in NFkappaB expression preincubated for 3 hrs followed by LPS-stimulation and measured by Western blot analysis; type: cell-based; conditions: not given; method in brief: as §2

| SMILES | inhibition |
| --- | --- |
| C=C1CC[C@H]2[C@@H](/C=C(\C)C(=O)[C@@]3(OC(C)=O)C[C@H](C)[C@H](OC(=O)/C=C/c4ccccc4)[C@@H]3[C@H]1O)C2(C)C | Dose-dependent effect |

target: T1, NF-kappa-B inhibitor alpha (Mus musculus); assay: Inhibition of IkappaBalpha phosphorylation in LPS-stimulated mouse RAW264.7 cells assessed as reduction in iNOS expression preincubated for 3 hrs followed by LPS-stimulation and measured by Western blot analysis; type: cell-based; conditions: not given; method in brief: as §2

| SMILES | inhibition |
| --- | --- |
| C=C1CC[C@H]2[C@@H](/C=C(\C)C(=O)[C@@]3(OC(C)=O)C[C@H](C)[C@H](OC(=O)/C=C/c4ccccc4)[C@@H]3[C@H]1O)C2(C)C | Dose-dependent effect |
